System: MS2 coat protein
Assay: apparent Kd, MS2 coat protein; higher = weaker binding; RNA-MaP array; FMN 200 µM where present
Procedure, shortened: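 In 100 mM Tris-HCl pH 7.5, 80 mM KCl, 4 mM MgCl2, BSA, DTT, yeast tRNA and Tween-20, SNAP-549-labelled MS2 coat protein was titrated from 0.7 or 1.5 nM, doubling to 3 µM, over designs transcribed by stalled E. coli RNA polymerase on Illumina sequencing-chip clusters. This was done first without ligand, then with ligand held constant. After green signal was normalised to red-channel RNA signal and control-cluster median Fmax, the apparent Kd was taken as the median of filtered per-cluster binding-curve fits.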

[1] = designed as: OFF switch for flavin mononucleotide, no ligand
[2] = ligand present: flavin mononucleotide, designed as: OFF switch for flavin mononucleotide
[3] = designed as: ON switch for flavin mononucleotide, no ligand
[4] = ligand present: flavin mononucleotide, designed as: ON switch for flavin mononucleotide

| Sequence | apparent Kd [1] [nM] | apparent Kd [2] [nM] | apparent Kd [3] [nM] | apparent Kd [4] [nM] |
| --- | --- | --- | --- | --- |
| GCUGGUCGAGGAUAUAUAUGACGUGCUUCGGCACGAAGAUCACAUGAGGAUCACCCAUGUAGAAGGUGACCAGC | 53.8 | 267 |  |  |
| AGUGUGUGGCAGGAUAUUCUAAUCGUGAGUCGGGAAGAAGGGUCUACAUGAGGAUCACCCAUGUAAGCGGUUGA | 132 | 144 |  |  |
| UAUUUUUAUGUAAGGAUAUGGGUUUGGUUGCGGGCUUAGAAGGUACAUGAGGAUCACCCAUGUAUUUUGUGCAU | 32.8 | 35.3 |  |  |
| UGUUCUAUGUAGAAGGCCCAUAUCUGUACUUAGGGAGGAUAUACAUGAGGAUCACCCAUGUGUAGAGCUGGUGGACUGGUCAGC | 16.5 | 37.2 |  |  |
| AAGCUCUGUGAGAAGGCGCCCUUUGCGGUUGGGCGAGGAUAUCACAUGAGGAUCACCCAUGUCGGUGCAUCAGACAGCGUAUAA | 215 | 40.3 |  |  |
| GGAAAACAUGAGGAUCACCCAUGUGAGGAUAUCGAUGUCCACCCACCCGUGCGGGACUCGAGAAGGCACUUGGA | 44.4 | 148 |  |  |
| GCCUUAUCGGUCAGGAUAUACACUUGUUAGUUGUUGUAGAAGGGACAUGAGGAUCACCCAUGUACAUUACAUUG | 23.2 | 58.5 |  |  |
| UUUCCUGGAGGAUAUACAUGAGGAUCACCCAUGUGGUUCGGAUUAAGCGGCUUACGCGGUAGAAGGUUAGACUU | 108 | 85.1 |  |  |
| GUAUUUUUACAGAAGGUGUAUUACAUGAGGAUCACCCAUGUAUUAUGGAAUAAAGUUGUUAUUUACAAGGAUAUGUACUAUUUU |  |  | 19.3 | 14.8 |
| CCCGACCAGAAGUCGGUACGGAGGAGAAGGCGCCUCCUGGGUCCACAUGAGGAUCACCCAUGUGGCGAGGAUAUCCUCAGUUUU | 13.7 | 119 |  |  |
| AUGUGGUGCGUAGGAUAUCAUUAAAGAAAACCCUGAGAAGGACGUGAGGACAUGAGGAUCACCCAUGUGGAUCACCCAUGUCAU | 320 | 285 |  |  |
| UGGUACUAGGGAGGAUAUGGGAAGCUACAUGAGGAUCACCCAUGUUUAAGAAUGCCGAGAGGCAACUAGAAGGCCCUAGUACCU |  |  | 30.2 | 5.56 |
| GGAGGACGAAACAUGAGGAUCACCCAUGUGUUAUAAUUAAUAUAGGAUAUGUUUAUACUUUUUGGGCAGAAGGAUGAUAAUGUU |  |  | 22.2 | 19.7 |
| AGUGUGUGGCAGGAUAUUCUGAUCGUGAGUCGGGAAGAAGGGUCUACAUGAGGAUCACCCAUGUGAGCGGUUGA | 248 | 432 |  |  |
| GCAAGAAUAGGAUAUACACCAUGUCAGCUUCUAUACAACGCACAUGAGGAUCACCCAUGUAGAAGGGUUCUCUC | 553 | 504 |  |  |
| GGGUACAUGGGAGGAUAUCCUCAAGAGACAUGAGGAUCACCCAUGUAUUAUAUGCCUCAUGGCAUGGAGAAGGCCCAUGUACCG |  |  | 188 | 160 |
| GUAGCUACUAUUAUACAUGAGGAUCACCCAUGUUACAUGGGUAAGGAUAUUGAAGUUAUGAUUAUCAAGAAGGUACUAUGCUAC |  |  | 511 | 118 |
| UUUUUUGUUGUGAGGAUAUCGUAUUUUUUUUGUUACGAGAAGGCACAUGAGGAUCACCCAUGUUUCUUGAUGUU | 13.6 | 28.6 |  |  |
| AAUUAAUUAAUACAUGAGGAUCACCCAUGUAAUUAUUAGAUCUAGGAUAUCAGCUCGAUUAGAGCUGAGAAGGAGAUCACAUGU |  |  | 18.5 | 14.8 |
| ACAUGAGGAUCACCCAUGUAGAUACUAGAAGGGUAAGACUAGUAGUUACAUGACGACCAAGCAUUACAGGAUAUAGGAAUUGGA |  |  | 81.2 | 39.2 |
| UGUGCUGAAGGAUAUGCGUAAGCUCGGUGACGAGCAGGUCUACAUGAGGAUCACCCAUGUAGAAGGUCAGUACU | 15.8 | 16 |  |  |
| GGUAUGGACAGAGGAUAUACCGAUAGGAGAUACUAUCGACUAUUCCUCACAUGAGGAUCACCCAUGUAGAAGGCUGUCCAUACG | 17 | 65.5 |  |  |
| UCUGGAGCAGGAUAUAUAUGACGUGCUUCGGCACGAAGAUCACAUGAGGAUCACCCAUGUAGAAGGGCUCCAGA | 109 | 946 |  |  |
| AGUAAGUUUGAGAAGGUGAAGUGGAAACAUGAGGAUCACCCAUGUAUUAGGAAGCCUGGUUUUGUCAAGGAUAUCGGGUUUACA |  |  | 17.9 | 16.5 |
| AAUAUGAGCUGGUUAUAAAACCUGACAUGAGGAUCACCCAUGUAGGAUAUCAGCACGAUAAGUGCUGAGAAGGACAUCCAGCUC | 13.4 | 14 |  |  |
| CAUACACAUGAGGAUCACCCAUGUGAGGAUAUGCGUACGUUGUCAGUAGGCGACGUGCGCAGAAGGCGCGUGUU | 60.5 | 47.7 |  |  |
| ACCUCACAUGAGGAUCACCCAUGUUAGGAUAUCUCGAUGCUCCACGGGCGGUAGCAUCAGAGAAGGAACGUGCU | 23.9 | 21.5 |  |  |
| GCUGGUCAAGGAUAUAUAUGACGUGCUUCGGCACGAAGAUCACAUGAGGAUCACCCAUGUAGAAGGUGACCAGC | 96.9 | 793 |  |  |

| Sequence | apparent Kd [1] [nM] | apparent Kd [2] [nM] | apparent Kd [3] [nM] | apparent Kd [4] [nM] |
| --- | --- | --- | --- | --- |
| UGUGUCAUCGAGAAGGCCUCAACAUGAGGAUCACCCAUGUUGUAAUAUGGGAGGAUAUCGAUGAUACAGCUACGUUUCGUAGCG |  |  | 19.8 | 5.56 |
| GGAUGACAAAGUCAUCCAUAACGAACAUGAGGAUCACCCAUGUAGGAUAUGCAACUCAAAGAGUUGCAGAAGGACAUGUGCCUU | 34.6 | 273 |  |  |
| AGAUGCUCGAGUCGACAUGAGGAUCACCCAUGUACAGUUAGUGAGGAUAUCUGAGACACAUAGUAGGAGAAGGCGCGAACGUGA | 84.4 | 192 |  |  |
| GGUCGUCACAUUAACAUGAGGAUCACCCAUGUCAAAAGACAUGAGGAUAUGCAUAAUAAUAUAAAGCAGAAGGCAUGGACGACC |  |  | 240 | 14.4 |
| UUAAAUCAUGUAGGAUAUGCAUGGCGAAGCUACGCAGAAGGACAUGAGGAUCACCCAUGUUAUAGCUAGCCAGUUCGCUGGCAA | 23.6 | 164 |  |  |
| UGUCGGCGCAGAGGAUAUUACAUGAGGAUCACCCAUGUAUGAACCAAUAGCUGGAAACAGCAAUGUAAGAAGGCUGCUCCGACA | 12.5 | 154 |  |  |
| CAAGACAUUCGAAACUGCCGGCCGCAGGAUAUGGGUCGUUUAUACAUGAGGAUCACCCAUGUCGCCUAGAAGGGCGGCUGGGUC |  |  | 174 | 17.6 |
| UAGAGCGCUUGAGGAUAUCGCUUUGUGAUGGUACUCAUGCUUGUUACAUGAGGAUCACCCAUGUGCGAGAAGGCAGGCCGUUAG | 59.3 | 12.6 |  |  |
| GAUAGGACAGAGAAGGACGUAGCUAGAGAUACUAGCAUAAAGUCCUCAACAUGAGGAUCACCCAUGUAGGAUAUCUGUCCUAUC | 6.39 | 7.13 |  |  |
| CUAUUCCGAGGAUAUACAUGAGGAUCACCCAUGUCGGGCCUCAGCGUUUAGCGCGUAAGUAGAAGGUGGGUUUC | 32.3 | 37.8 |  |  |
| GUUUUGGGAGGAUAUAUGUGGAUUAUUUUCGUAUGUUGUUUACAUGAGGAUCACCCAUGUAGAAGGUCUAGAGC | 68.3 | 198 |  |  |
| AUUAUUUUCGAAGGAUAUGGAUACAUGAGGAUCACCCAUGUAUAAAAUGAGAUCUAUUAUAUGAUCCAGAAGGUCGUUGUUUAU | 35.6 | 68.8 |  |  |
| GGUGCGUUUGUGAGGAUAUGCUGGUCCUUGGUUCCGCAGAAGGCACAUGAGGAUCACCCAUGUGGUGUCGUACC | 195 | 373 |  |  |
| UACAGACAUGAGGAUCACCCAUGUAAGGAUAUCGGUACUAAUGGUAUAAUCUACUUAGCGAGAAGGUACAGUGU | 33.9 | 30.5 |  |  |
| AUAGCUGGGAAGUAAACUCGUGCGGCAGAAGGGUGAUACUGGACAUGAGGAUCACCCAUGUGCACACAGGAUAUGCCCGCGAGC |  |  | 207 | 35 |
| ACAUACAUUCGAGGAUAUCAGUGAACAUAUUAUUGAGAAGGCGAUAUUAUUUUUAAUCUUAUUUACAUGAGGAUCACCCAUGUU |  |  | 22.6 | 19.6 |
| CGGUACAUCGGAGGAUAUCAUGUAAAUACAUGAGGAUCACCCAUGUCGAUGGAGACAUCGGAGAUUGAGAAGGCCGAUGUACCG |  |  | 186 | 9.27 |
| GUCAGCUCGUCAGGAUAUACAACACUGCUUCGGCAGUGUAUUAAGAUCACAUGAGGAUCACCCAUGUAGAAGGCACGAGCUGAU | 7.39 | 7.56 |  |  |
| UGGUCAUCAUCAGGAUAUUAACGUGGGCUACAUUAAGAAGGGAUAGUGGGAGAGGAUGUGAAACAUGAGGAUCACCCAUGUUGU |  |  | 13.3 | 10.6 |
| UUUGGGUGGCUGGAGGAUAUCCUGGUUGUUACAUGAGGAUCACCCAUGUGCCGCGCGGUGCGCUGGGAGAAGGCUGGCGGCCGUU |  |  | 130 | 27.6 |
| GUGAUACAUGAGGAUCACCCAUGUCAGGAUAUGAUACUAUGUACUUCGGUACAUAGUAUCAGAAGGGACAGUGA | 138 | 92.5 |  |  |
| AGAGAUGACGAAGGAUAUGGAUACAUGAGGAUCACCCAUGUUUAUUUAGUGAUUUUGUAUGAAUACCAGAAGGUCGAAUAAAAG | 125 | 342 |  |  |
| CUUUUGUGAGGAUAUUAGUAGUAUAUAAAUAAAAUUACUACUGAGAAGGCACAUGAGGAUCACCCAUGUUCCUC | 32.7 | 124 |  |  |
| AGUAACAGAGGAUAUACUGUUUUAUGUGUUUGUUAUUUUAAACAUGAGGAUCACCCAUGUAGAAGGCUGAAUAA | 24.3 | 23.4 |  |  |
| GUAGCUAUCGGAGGAUAUUCAUACCGGAAACGGACAUGAGGAUCACCCAUGUGGCGAAAGCCUUGGGAGAAGGCCGAUAGCUAC |  |  | 601 | 20.8 |
| UUCGUGCAGCUUUGUUGUACGCGUACAUGAGGAUCACCCAUGUAGGAUAUGGUACGCUUUGCGUGCUAGAAGGAUAUGGAGAGG | 13.2 | 15.4 |  |  |
| CAGUACUGAGGAUAUACAUGAGGAUCACCCAUGUGUUCGAUACUAGUGAGGUCGAUUAGUAGAAGGCAGUACUG | 21.3 | 248 |  |  |
